What was measured:
[1] = target: T1, Neutrophil elastase (Homo sapiens) (UniProt P08246); experiment: Inhibition of Human Leukocyte Elastase, activity is expressed as biomolecular rate constant
T1 sequence (whole entry): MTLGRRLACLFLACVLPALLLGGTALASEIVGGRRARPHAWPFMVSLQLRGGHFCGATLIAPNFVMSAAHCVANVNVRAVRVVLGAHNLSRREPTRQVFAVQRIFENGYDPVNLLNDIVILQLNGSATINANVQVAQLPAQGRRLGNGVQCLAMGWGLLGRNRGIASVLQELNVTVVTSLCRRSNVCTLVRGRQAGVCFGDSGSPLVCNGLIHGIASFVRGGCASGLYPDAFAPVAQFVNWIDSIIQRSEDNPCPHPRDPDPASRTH
Outline: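 Spectrophotometric assay at 25 °C with continuous monitoring of p-nitroaniline release at 410 nm from succinyl-Ala-Ala-Pro-Ala-p-nitroanilide. Activity given as the bimolecular rate constant kobs/[I] in M-1 s-1 (±SE).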

[2] = target: T1, Neutrophil elastase (Homo sapiens); experiment: Inhibition of Human Leukocyte Elastase induced lung hemorrhage in hamsters expressed as % inhibition (mean of 4 animals); format: functional; set-up: concentration or dose not given beside the values; settings: concentration not given here
Outline: (§1)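 Hamster lung hemorrhage model: inhibitor given orally at 30 mg/kg (some at 50 mg/kg) 30 min before instillation of HLE into the lung. Hemorrhage measured 3 h after instillation as hemoglobin content of lung lavage fluid, read spectrophotometrically. Reported as % inhibition, mean of four animals (±SD).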

[3] = test system: Cricetinae gen. sp.; experiment: Inhibition of Human Leukocyte Elastase induced Lung Hemorrhage in Hamsters expressed as % inhibition (mean of 4 animals); format: functional, Cricetulus griseus; outline: as §1

CCC1(CC)C(=O)N(C(=O)NCc2ccccc2)C1Oc1cccc(NC(C)=O)c1 (centres undefined)
k obs / 1 [1]: 1700 M⁻¹ s⁻¹

CCC1(CC)C(=O)N(C(=O)NCc2ccccc2)C1Oc1ccc(C(=O)CCC(=O)O)cc1 (centres undefined)
k obs / 1 [1]: 5000 M⁻¹ s⁻¹ | inhibition [2]: 85%

CCC1(CC)C(=O)N(C(=O)NCc2ccccc2)C1Oc1c(C)cc(C(=O)O)cc1C (centres undefined)
k obs / 1 [1]: 750 M⁻¹ s⁻¹

CCC1(CC)C(=O)N(C(=O)NCc2ccccc2)C1Oc1ccc(CCC(=O)O)cc1 (centres undefined)
k obs / 1 [1]: 2440 M⁻¹ s⁻¹ | inhibition [2]: 60%

CCC1(CC)C(=O)N(C(=O)NCc2ccccc2)C1Oc1ccc(C(=O)O)c2ccccc12 (centres undefined)
k obs / 1 [1]: 2000 M⁻¹ s⁻¹ | inhibition [2]: 15%

CCC1(CC)C(=O)N(C(=O)NCc2ccccc2)C1Oc1ccc(C(=O)O)cc1 (centres undefined)
inhibition [2]: 68%

CCC1(CC)C(=O)N(C(=O)NCc2ccccc2)C1Oc1ccc(C(=O)NS(=O)(=O)c2ccc(Cl)cc2)cc1 (centres undefined)
k obs / 1 [1]: 6900 M⁻¹ s⁻¹ | inhibition [2]: 11%

CCC1(CC)C(=O)N(C(=O)NCc2ccccc2)C1OCc1ccc(C(=O)O)cc1 (centres undefined)
k obs / 1 [1]: 54 M⁻¹ s⁻¹

CCC1(CC)C(=O)N(C(=O)NCc2ccccc2)C1OCC(O)CO (centres undefined)
k obs / 1 [1]: 800 M⁻¹ s⁻¹ | inhibition [2]: 46%

CCC1(CC)C(=O)N(C(=O)NCc2ccccc2)C1C(=O)c1ccccc1 (centres undefined)
k obs / 1 [1]: 22 M⁻¹ s⁻¹

CCC1(CC)C(=O)N(C(=O)NCc2ccccc2)C1Oc1ccc(CN(C)C)cc1 (centres undefined)
k obs / 1 [1]: 1600 M⁻¹ s⁻¹ | inhibition [2]: 0%

CCC1(CC)C(=O)N(C(=O)NCc2ccccc2)C1Oc1cccc(NC(=O)CCC(=O)O)c1 (centres undefined)
k obs / 1 [1]: 2700 M⁻¹ s⁻¹

CCC1(CC)C(=O)N(C(=O)NCc2ccccc2)C1n1ccccc1=O (centres undefined)
k obs / 1 [1]: 360 M⁻¹ s⁻¹ | inhibition [2]: 29%

CCC1(CC)C(=O)N(C(=O)NCc2ccccc2)C1Oc1cccc(C(=O)O)c1 (centres undefined)
k obs / 1 [1]: 1800 M⁻¹ s⁻¹ | inhibition [2]: 33%

CCC1(CC)C(=O)N(C(=O)NCc2ccccc2)C1Oc1ccccc1[N+](=O)[O-] (centres undefined)
k obs / 1 [1]: 890 M⁻¹ s⁻¹

CCC1(CC)C(=O)N(C(=O)NCc2ccccc2)C1Oc1ccccc1 (centres undefined)
k obs / 1 [1]: 1900 M⁻¹ s⁻¹

CCC1(CC)C(=O)N(C(=O)NCc2ccccc2)C1Oc1ccc(NC(=O)CCC(=O)O)cc1 (centres undefined)
k obs / 1 [1]: 2330 M⁻¹ s⁻¹ | inhibition [2]: -3%

CCC1(CC)C(=O)N(C(=O)NCc2ccccc2)C1Sc1cccnc1 (centres undefined)
k obs / 1 [1]: 250 M⁻¹ s⁻¹ | inhibition [2]: -5%

CCC1(CC)C(=O)N(C(=O)NCc2ccccc2)C1Oc1ccc(SC)cc1 (centres undefined)
k obs / 1 [1]: 3500 M⁻¹ s⁻¹ | inhibition [2]: 2%

CCC1(CC)C(=O)N(C(=O)NCc2ccccc2)C1OCC(=O)O (centres undefined)
k obs / 1 [1]: 160 M⁻¹ s⁻¹ | inhibition [2]: 6%

CCC1(CC)C(=O)N(C(=O)NCc2ccccc2)C1Oc1ccc([N+](=O)[O-])cc1 (centres undefined)
k obs / 1 [1]: 6800 M⁻¹ s⁻¹

CCC1(CC)C(=O)N(C(=O)NCc2ccccc2)C1Oc1ccc(CC(NC(=O)CCC(=O)O)C(=O)O)cc1 (centres undefined)
k obs / 1 [1]: 900 M⁻¹ s⁻¹ | inhibition [2]: 7%

CCC1(CC)C(=O)N(C(=O)NCc2ccccc2)C1Oc1ccccc1NC(C)=O (centres undefined)
k obs / 1 [1]: 270 M⁻¹ s⁻¹ | inhibition [2]: 24%

CCC1(CC)C(=O)N(C(=O)NCc2ccccc2)C1Oc1ccc(NC(C)=O)cc1 (centres undefined)
k obs / 1 [1]: 3500 M⁻¹ s⁻¹

CCC1(CC)C(=O)N(C(=O)NCc2ccccc2)C1Oc1cc(C)c(C(=O)O)c(C)c1 (centres undefined)
k obs / 1 [1]: 24 M⁻¹ s⁻¹

CCC1(CC)C(=O)N(C(=O)NCc2ccccc2)C1Oc1ccccc1NC(=O)CCC(=O)O (centres undefined)
k obs / 1 [1]: 70 M⁻¹ s⁻¹

CCC1(CC)C(=O)N(C(=O)NCc2ccccc2)C1Oc1ccc([S+](C)[O-])cc1 (centres undefined)
k obs / 1 [1]: 4200 M⁻¹ s⁻¹

CCC1(CC)C(=O)N(C(=O)NCc2ccccc2)C1Sc1nnnn1C (centres undefined)
k obs / 1 [1]: 3760 M⁻¹ s⁻¹ | Inhibition [3]: 26%

CCC1(CC)C(=O)N(C(=O)NCc2ccccc2)C1Oc1ccc(/C=C/C(=O)O)cc1 (centres undefined)
k obs / 1 [1]: 1600 M⁻¹ s⁻¹ | inhibition [2]: 61%

CCC1(CC)C(=O)N(C(=O)NCc2ccccc2)C1Oc1ccc(C(=O)O)c(C(=O)O)c1 (centres undefined)
k obs / 1 [1]: 570 M⁻¹ s⁻¹

CCC1(CC)C(=O)N(C(=O)NCc2ccccc2)C1Oc1ccccc1CC(=O)O (centres undefined)
k obs / 1 [1]: 44 M⁻¹ s⁻¹ | inhibition [2]: 45%

CCC1(CC)C(=O)N(C(=O)NCc2ccccc2)C1N1C=NC=CN1 (centres undefined)
k obs / 1 [1]: 246 M⁻¹ s⁻¹ | inhibition [2]: 72%

CCC1(CC)C(=O)N(C(=O)NCc2ccccc2)C1Oc1cccnc1 (centres undefined)
k obs / 1 [1]: 1620 M⁻¹ s⁻¹ | inhibition [2]: 46%

CCC1(CC)C(=O)N(C(=O)NCc2ccccc2)C1Oc1ccc2cc(C(=O)O)ccc2c1 (centres undefined)
k obs / 1 [1]: 5600 M⁻¹ s⁻¹ | inhibition [2]: 28%

CCC1(CC)C(=O)N(C(=O)NCc2ccccc2)C1Oc1ccc(C[N+](C)(C)C)cc1 (centres undefined)
k obs / 1 [1]: 2430 M⁻¹ s⁻¹ | inhibition [2]: 4%

CCC1(CC)C(=O)N(C(=O)NCc2ccccc2)C1Oc1ccc(C(=O)N2CCC[C@@H]2C(=O)O)cc1 (some centres undefined)
k obs / 1 [1]: 2900 M⁻¹ s⁻¹

CCC1(CC)C(=O)N(C(=O)NCc2ccccc2)C1N1N=CC=CN1Cc1ccccc1 (centres undefined)
k obs / 1 [1]: 650 M⁻¹ s⁻¹

CCC1(CC)C(=O)N(C(=O)NCc2ccccc2)C1Oc1ccc(CC(NC(=O)c2ccccc2)C(=O)O)cc1 (centres undefined)
k obs / 1 [1]: 5110 M⁻¹ s⁻¹

CCC1(CC)C(=O)N(C(=O)NCc2ccccc2)C1Oc1ccc(C(O)C(=O)O)cc1 (centres undefined)
k obs / 1 [1]: 2100 M⁻¹ s⁻¹ | inhibition [2]: 36%

CCC1(CC)C(=O)N(C(=O)NCc2ccccc2)C1n1ccnc1 (centres undefined)
k obs / 1 [1]: 200 M⁻¹ s⁻¹ | inhibition [2]: 55%

CCC1(CC)C(=O)N(C(=O)NCc2ccccc2)C1Oc1ccc(S(C)(=O)=O)cc1 (centres undefined)
k obs / 1 [1]: 4500 M⁻¹ s⁻¹ | inhibition [2]: 16%

CCC1(CC)C(=O)N(C(=O)NCc2ccccc2)C1Oc1ccc(CC(N)C(=O)O)cc1 (centres undefined)
k obs / 1 [1]: 2540 M⁻¹ s⁻¹

CCC1(CC)C(=O)N(C(=O)NCc2ccccc2)C1Oc1cccc(CC(=O)O)c1 (centres undefined)
k obs / 1 [1]: 1200 M⁻¹ s⁻¹ | inhibition [2]: 67%

CCC1(CC)C(=O)N(C(=O)NCc2ccccc2)C1Oc1cccc([N+](=O)[O-])c1 (centres undefined)
k obs / 1 [1]: 4800 M⁻¹ s⁻¹
